Experimental data as given in ChEMBL document CHEMBL1221182, “Functional characterization of IRESes by an inhibitor of the RNA helicase eIF4A” (Nat Chem Biol, 2006).
Calls of active or inactive are those of the source. No cut-off for these calls is given here.

Assays:
[1] = target: Eukaryotic initiation factor 4A-I (Mus musculus, UniProt P60843); test: Inhibition of eIF4A-mediated cap-dependent protein synthesis in FF-HCV-Ren mRNA transfected Swiss mouse Krebs2 cell extract by [35S]methionine metabolic labeling study
Chain of Eukaryotic initiation factor 4A-I (P60843 whole entry): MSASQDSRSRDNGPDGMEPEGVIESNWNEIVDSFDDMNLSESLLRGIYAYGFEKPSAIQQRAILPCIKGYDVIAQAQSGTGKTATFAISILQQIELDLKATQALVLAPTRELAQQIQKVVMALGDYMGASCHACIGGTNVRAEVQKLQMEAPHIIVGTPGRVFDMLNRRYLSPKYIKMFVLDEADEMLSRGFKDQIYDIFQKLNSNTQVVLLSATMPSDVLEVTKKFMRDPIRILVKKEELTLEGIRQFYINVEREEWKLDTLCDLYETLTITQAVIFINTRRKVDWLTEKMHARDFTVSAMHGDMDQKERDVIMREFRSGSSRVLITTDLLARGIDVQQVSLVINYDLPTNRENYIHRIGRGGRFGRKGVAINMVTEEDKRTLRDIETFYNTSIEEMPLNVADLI
Procedure, shortened: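 Cell-free translation in Krebs-2 extracts programmed with capped bicistronic FF-HCV-Ren transcript: cap-dependent firefly cistron, HCV IRES-driven renilla cistron. Final mRNA 5 µg ml⁻¹, K⁺ 100 mM, compound titrated. Controls carry a matched final DMSO level. Products labeled with [³⁵S]methionine, separated by 10% SDS-PAGE, and autoradiographed. Luciferase activities are read by luminometer and expressed relative to vehicle reactions.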

Nucleic Acid [2] = test: Inhibition of EMCV IRES-mediated translation in Swiss mouse Krebs2 extract transfected with bicistronic mRNA by [35S]methionine metabolic labeling study; conditions: Encephalomyocarditis virus
Procedure, shortened: (§1)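 In vitro translation in Krebs-2 extracts programmed with capped bicistronic transcripts at 5 µg ml⁻¹ mRNA and 100 mM K⁺ final. Firefly and renilla luciferase activities read by luminometer. Alternatively, [³⁵S]methionine-labelled products were run on 10% SDS gels and autoradiographed. Control reactions held the same final DMSO level as the compound reactions.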

HeLa [3] = test: Inhibition of protein synthesis in human HeLa cells at 1 uM by [35S]methionine metabolic labeling study; format: functional, cell-based
Nucleic Acid [4] = test: Inhibition of CrPV IRES-mediated translation in Swiss mouse Krebs2 extract transfected with bicistronic mRNA by [35S]methionine metabolic labeling study; procedure, shortened: as §1
[5] = target: Eukaryotic translation initiation factor 4E (Homo sapiens) (UniProt P06730); test: Inhibition of eIF4E interaction with mRNA cap structure in presence of 0.6 mM m7 GDP at 50 uM by chemical cross-linking assay
Chain of Eukaryotic translation initiation factor 4E (Homo sapiens) (P06730 whole entry): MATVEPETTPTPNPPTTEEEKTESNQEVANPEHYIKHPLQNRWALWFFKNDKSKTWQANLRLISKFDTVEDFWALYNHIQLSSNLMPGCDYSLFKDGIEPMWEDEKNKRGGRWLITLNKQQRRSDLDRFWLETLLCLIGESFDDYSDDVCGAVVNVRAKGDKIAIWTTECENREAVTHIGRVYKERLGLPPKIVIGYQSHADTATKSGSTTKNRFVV
Procedure, shortened: (§2)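 Oxidized ³²P cap-labelled CAT mRNA was chemically cross-linked in reactions with 0.9 mM ATP. Protein sources were 1 µg recombinant eIF4A_I, 0.7 µg native eIF4F, or an initiation factor preparation. Competitors were 0.6 mM m⁷GDP or GDP; compound was 50 µM. Samples were RNase A-treated, resolved by SDS-PAGE, and autoradiographed.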

[6] = target: Eukaryotic initiation factor 4A-I (Homo sapiens) (UniProt P60842); test: Inhibition of eIF4A-mediated helicase activity by helicase assay
Chain of Eukaryotic initiation factor 4A-I (Homo sapiens) (P60842 whole entry): as the sequence (P60843 whole entry) above
Procedure, shortened: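 Helicase assay used the RNA-1/11 duplex with 0.4 µM recombinant eIF4A_I and 1 mM ATP. Products were separated on gels, dried, and exposed to film at -80 °C for 12 h.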

[7] = target: Eukaryotic initiation factor 4A-I (Homo sapiens) (UniProt P60842); test: Induction of eIF4A to [alpha-32P]ATP cross linking relative to control
Procedure, shortened: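 [α-³²P]ATP (2.5 µCi) was UV cross-linked to 1 µg recombinant eIF4A_I or 0.7 µg native eIF4F, with 0.5% DMSO or 50 µM compound. Samples were run on SDS-PAGE and autoradiographed at -70 °C for 12 h. Four experiments.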

[8] = Inhibition of DED1-mediated helicase activity by helicase assay
Procedure, shortened: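 Helicase assay used the RNA-1/11 duplex with 25 nM Ded1p and 1 mM ATP. Products were separated on gels, dried, and exposed to film at -80 °C for 12 h.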

[9] = target: Eukaryotic initiation factor 4A-I (Homo sapiens) (UniProt P60842); test: Inhibition of eIF4A interaction with mRNA cap structure in presence of 0.6 mM m7 GDP at 50 uM by chemical cross-linking assay; procedure, shortened: as §2
Triticum aestivum = test: Inhibition of 48S ribosome complex formation in wheat germ extract in presence of 1 mM GMP-PNP assessed as increase in unbound mRNA at 50 uM; format: functional
Procedure, shortened: (§3)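 ³²P-labelled CAT mRNA was incubated 10 min in wheat germ extract or rabbit reticulocyte lysate. Additions were 600 µM cycloheximide, 1 mM GMP-PNP, and 50 µM compound or vehicle. Mixtures were sedimented through 10–30% glycerol gradients at 200,000g for 3.5 h. Fraction radioactivity was measured by scintillation counting.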

[10] = target: Eukaryotic initiation factor 4A-I (Mus musculus) (UniProt P60843); test: Inhibition of eIF4A-mediated cap-dependent protein synthesis in Swiss mouse Krebs2 extract transfected with FF-HCV-Ren mRNA in presence of recombinant eIF4AIf by [35S]methionine metabolic labeling study
Chain of Eukaryotic initiation factor 4A-I (Mus musculus) (P60843 whole entry): as above
Procedure, shortened: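 Krebs-2 translation programmed with FF-HCV-Ren mRNA at 5 µg ml⁻¹ mRNA and 100 mM K⁺ final. Conditions were 0.4 µM compound or 0.004% DMSO, with or without 2.2 µM recombinant eIF4A_If. [³⁵S]methionine products were resolved by SDS-PAGE and autoradiographed. Translational efficiency was taken relative to luciferase from vehicle controls. Three experiments; s.e.m.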

HeLa [11] = test: Growth inhibition of human HeLa cells at 80 nM after 24 hrs; format: functional, cell-based
[12] = target: Eukaryotic initiation factor 4A-I (Homo sapiens) (UniProt P60842); test: Inhibition of eIF4A RNA-dependent ATPase activity assessed as rate of ATP hydrolysis
Procedure, shortened: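 Recombinant murine eIF4A_I (4.5 µg) was expressed in E. coli BL21(DE3) and purified by Ni-NTA and Q-Sepharose. It was incubated with 1 µM [γ-³²P]ATP and 2.5 µM poly(U). Hydrolysis was quantified by phosphorimager. Rate was plotted against compound concentration relative to 0.5% DMSO.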

HeLa [13] = test: Inhibition of protein synthesis in human HeLa cells after 50 mins by [35S]methionine metabolic labeling study; format: functional, cell-based
[14] = target: Eukaryotic translation initiation factor 4E (Homo sapiens) (UniProt P06730); test: Inhibition of eIF4E RNA binding activity in presence of 0.6 mM m7GDP at 50 uM; procedure, shortened: as §2
[15] = tested on: Internal ribosome entry site (IRES); test: Inhibition of HCV IRES-mediated protein synthesis in FF-HCV-Ren mRNA transfected Swiss mouse Krebs2 cell extract at 50 uM by [35S]methionine metabolic labeling study; conditions: Hepacivirus hominis; procedure, shortened: as §1
[16] = target: Eukaryotic initiation factor 4A (Triticum aestivum) (UniProt P41378); test: Inhibition of eIF4A-mediated cap-dependent protein synthesis in wheat germ extract transfected with FF-HCV-Ren mRNA by [35S]methionine metabolic labeling study
Chain of Eukaryotic initiation factor 4A (Triticum aestivum) (P41378 whole entry): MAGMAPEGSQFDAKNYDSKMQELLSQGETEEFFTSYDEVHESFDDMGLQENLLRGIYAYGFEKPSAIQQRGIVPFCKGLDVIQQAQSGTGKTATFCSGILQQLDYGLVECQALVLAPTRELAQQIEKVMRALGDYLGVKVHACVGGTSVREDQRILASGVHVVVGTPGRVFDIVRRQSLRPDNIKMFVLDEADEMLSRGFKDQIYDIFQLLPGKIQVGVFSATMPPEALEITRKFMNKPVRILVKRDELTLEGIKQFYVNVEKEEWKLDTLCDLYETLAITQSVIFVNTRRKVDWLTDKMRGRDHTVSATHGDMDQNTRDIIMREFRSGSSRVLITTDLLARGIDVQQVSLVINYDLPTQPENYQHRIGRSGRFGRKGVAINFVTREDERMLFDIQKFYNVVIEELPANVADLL
Procedure, shortened: (§4)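 Rabbit reticulocyte lysate or wheat germ extract translations were run to kit instructions. Control reactions carried the same final DMSO concentration as the compound-containing reactions.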

HeLa [17] = test: Inhibition of RNA synthesis in human HeLa cells assessed as [3H] Uridine incorporation at 1 uM by scintillation counting; format: functional, cell-based
[18] = target: Eukaryotic initiation factor 4A-I (Homo sapiens) (UniProt P60842); test: Inhibition of eIF4A RNA binding activity in presence of 0.6 mM m7GDP at 50 uM; procedure, shortened: as §2
[19] = target: Eukaryotic initiation factor 4A-I (Oryctolagus cuniculus) (UniProt P29562); test: Inhibition of eIF4A-mediated cap-dependent protein synthesis in rabbit reticulocyte lysate transfected with FF-HCV-Ren mRNA by [35S]methionine metabolic labeling study; procedure, shortened: as §4
Chain of Eukaryotic initiation factor 4A-I (Oryctolagus cuniculus) (P29562 whole entry): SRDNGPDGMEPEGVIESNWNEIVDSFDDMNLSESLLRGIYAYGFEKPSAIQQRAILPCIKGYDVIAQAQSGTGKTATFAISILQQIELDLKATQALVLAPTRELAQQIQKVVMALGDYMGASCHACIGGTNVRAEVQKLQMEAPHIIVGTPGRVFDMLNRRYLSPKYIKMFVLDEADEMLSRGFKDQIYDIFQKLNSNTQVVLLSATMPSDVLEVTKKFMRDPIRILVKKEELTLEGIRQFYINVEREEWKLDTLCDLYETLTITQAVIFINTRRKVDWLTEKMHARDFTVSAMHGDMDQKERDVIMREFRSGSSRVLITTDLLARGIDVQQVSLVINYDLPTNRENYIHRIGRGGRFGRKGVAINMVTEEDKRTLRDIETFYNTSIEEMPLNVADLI

[20] = target: Eukaryotic translation initiation factor 4B (Homo sapiens) (UniProt P23588); test: Inhibition of eIF4B interaction with mRNA cap structure in presence of 0.6 mM m7GDP at 50 uM by chemical cross-linking assay; procedure, shortened: as §2
Chain of Eukaryotic translation initiation factor 4B (Homo sapiens) (P23588 whole entry): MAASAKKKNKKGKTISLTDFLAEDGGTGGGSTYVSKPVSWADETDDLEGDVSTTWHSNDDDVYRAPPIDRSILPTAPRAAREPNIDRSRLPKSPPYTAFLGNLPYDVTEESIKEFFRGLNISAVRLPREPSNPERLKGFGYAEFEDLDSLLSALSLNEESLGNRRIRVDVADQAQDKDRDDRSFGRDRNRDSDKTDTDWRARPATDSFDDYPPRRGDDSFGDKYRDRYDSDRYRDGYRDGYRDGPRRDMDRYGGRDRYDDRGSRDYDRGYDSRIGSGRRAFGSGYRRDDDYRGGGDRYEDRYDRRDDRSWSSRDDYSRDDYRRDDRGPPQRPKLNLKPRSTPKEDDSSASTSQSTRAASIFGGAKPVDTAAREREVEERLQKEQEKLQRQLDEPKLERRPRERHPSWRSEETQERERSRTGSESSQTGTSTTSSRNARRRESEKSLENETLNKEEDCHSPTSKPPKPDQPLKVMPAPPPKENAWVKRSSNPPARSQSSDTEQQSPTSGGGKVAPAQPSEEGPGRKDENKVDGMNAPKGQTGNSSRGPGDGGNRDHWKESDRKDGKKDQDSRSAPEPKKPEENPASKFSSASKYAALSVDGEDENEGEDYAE

HeLa [21] = test: Disruption of polyribosmes in human HeLa cells at 1 uM after 20 mins; format: functional, cell-based
[22] = target: Eukaryotic initiation factor 4A-I (Homo sapiens) (UniProt P60842); test: Inhibition of eIF4A binding to 32p cap-labeled mRNA at 50 uM; procedure, shortened: as §2
Escherichia coli = test: Inhibition of eIF4A-mediated cap-dependent protein synthesis in Escherichia coli S30 extract transfected with FF-HCV-Ren mRNA at 50 uM by [35S]methionine metabolic labeling study
Oryctolagus cuniculus = organism: Oryctolagus cuniculus; test: Inhibition of 80S ribosome complex formation in rabbit reticulocyte lysate in presence of 600 uM cyclohexamide assessed as increase in unbound mRNA at 50 uM; format: functional; procedure, shortened: as §3
Nucleic Acid [23] = test: Inhibition of polio virus IRES-mediated translation in Swiss mouse Krebs2 extract transfected with bicistronic mRNA by [35S]methionine metabolic labeling study; conditions: Enterovirus C; procedure, shortened: as §1
HeLa [24] = test: Inhibition of protein synthesis in human HeLa cells at 1 uM after 60 mins by [35S]methionine metabolic labeling study; format: functional, cell-based
Nucleic Acid [25] = test: Inhibition of PTV-1 IRES-mediated translation in Swiss mouse Krebs2 extract transfected with bicistronic mRNA by [35S]methionine metabolic labeling study; conditions: Porcine teschovirus 1; procedure, shortened: as §1
HeLa [26] = test: Inhibition of DNA synthesis in human HeLa cells assessed as [3H] thymidine incorporation at 1 uM by scintillation counting; format: functional, cell-based
[27] = target: Eukaryotic initiation factor 4A-I (Mus musculus) (UniProt P60843); test: Inhibition of eIF4A-mediated cap-dependent translation in Swiss mouse Krebs2 extract transfected with bicistronic mRNA by [35S]methionine metabolic labeling study; procedure, shortened: as §1

Molecule `CC(=O)O[C@@H]1CC[C@@]2(C)[C@@H](CC[C@@H]3[C@@H]2[C@@H](OC(C)=O)C[C@@]2(C)[C@H]3C[C@@H]3O[C@@]4(C[C@H](C)C(C)(C)O4)[C@](C)(O)[C@@H]32)C1` has an IC50 [1] of 64 µM.

Molecule `CC(=O)O[C@@H]1C[C@@]2(C)[C@@H](CC[C@@H]3[C@@H]2[C@@H](O)C[C@@]2(C)[C@H]3C[C@@H]3O[C@]4(C[C@H](C)C(C)(C)O4)[C@](C)(O)[C@@H]32)C[C@@H]1O` [EPIHIPPURIN 1] has an IC50 [1] greater than 100 µM.

With `CC(=O)O[C@@H]1CC[C@@]2(C)[C@@H](CC[C@@H]3[C@@H]2[C@@H](O)C[C@@]2(C)[C@H]3C[C@@H]3O[C@@]4(C[C@H](C)C(C)(C)O4)[C@](C)(O)[C@@H]32)C1` the IC50 [1] was 10 µM.

For `C[C@H]1C[C@]2(O[C@H]3C[C@H]4[C@@H]5CC[C@H]6C[C@H](O)CC[C@]6(C)[C@H]5C(=O)C[C@]4(C)[C@H]3[C@@]2(C)O)OC1(C)C`, the IC50 [1] was greater than 100 µM.

With `CC(=O)O[C@@H]1CC[C@@]2(C)[C@@H](CC[C@@H]3[C@@H]2[C@@H](O)C[C@@]2(C)[C@H]3C[C@@H]3O[C@]4(C[C@H](C)C(C)(C)O4)[C@](C)(O)[C@@H]32)C1` the IC50 [1] was greater than 100 µM.

For `CC(=O)O[C@@H]1CC[C@@]2(C)[C@@H](CC[C@@H]3[C@@H]2[C@@H](O)C[C@]24[C@H](O)O[C@]5(C)[C@H]2[C@H](C[C@@H]34)O[C@]52C[C@H](C)C(C)(C)O2)C1` [HIPPURISTANOHEMIACETAL], the IC50 [1] was 91 µM.

For `C[C@H]1C[C@@]2(O[C@H]3C[C@H]4[C@@H]5CC[C@H]6C[C@H](O)CC[C@]6(C)[C@H]5[C@@H](O)C[C@]4(C)[C@H]3[C@@]2(C)O)OC1(C)C` [HIPPURISTANOL], the inhibition (Nucleic Acid [2]) was “Active”, the inhibition (HeLa [3]) was “Active” and the inhibition (Nucleic Acid [4]) was “inactive”. The inhibition [5] was “inactive”, the inhibition [6] was “Active” and the fold change (FC) [7] was 2. The inhibition [8] was “inactive”, the inhibition [9] was “Active” and the IC50 [1] was 0.4 µM. The inhibition (Triticum aestivum) was “Active”, the inhibition [10] was “Active” and the inhibition (HeLa [11]) was “Active”. The inhibition [12] was “Active”, the inhibition (HeLa [13]) was “Active” and the inhibition [14] was “inactive”. The inhibition [15] was “inactive”, the inhibition [16] was “Active” and the inhibition (HeLa [17]) was “Active”. For the same molecule, the inhibition [18] was “Active”, the inhibition [19] was “Active” and the inhibition [20] was “Active”. For the same molecule, the inhibition (HeLa [21]) was “Active”, the inhibition [22] was “Active” and the inhibition (Escherichia coli) was “Active”. The inhibition (Oryctolagus cuniculus) was “Active”, the inhibition (Nucleic Acid [23]) was “Active” and the inhibition (HeLa [24]) was “Active”. For the same molecule, the inhibition (Nucleic Acid [25]) was “Active”, the inhibition (HeLa [26]) was “Active” and the inhibition [27] was “Active”.

With `C[C@H]1C[C@@]2(O[C@H]3C[C@H]4[C@@H]5CC[C@H]6CC(=O)CC[C@]6(C)[C@H]5C(=O)C[C@]4(C)[C@H]3[C@@]2(C)O)OC1(C)C` the IC50 [1] was 52 µM.

Work on `CC(=O)O[C@@H]1C[C@@]2(C)[C@@H](CC[C@@H]3[C@@H]2[C@@H](O)C[C@@]2(C)[C@H]3C[C@@H]3O[C@@]4(C[C@H](C)C(C)(C)O4)[C@](C)(O)[C@@H]32)C[C@@H]1O` yielded an IC50 [1] of 1.5 µM.

In the case of `C[C@H]1C[C@]2(O[C@H]3C[C@H]4[C@@H]5CC[C@H]6C[C@H](O)[C@H](O)C[C@]6(C)[C@H]5[C@@H](O)C[C@]4(C)[C@H]3[C@@]2(C)O)OC1(C)C`, the IC50 [1] is reported as 19 µM.
